Screens (PubChem)
SIRT5 inh – blocks human SIRT5 desuccinylation of peptide; AID 652115; 1.1% of 330,000 active; Purified SirT5, succinyl-peptide AMC, trypsin-coupled fluorescence; inhibition, % at 15 µM; in the data active means inhibition above about 15%; inconclusive means no clear call, values can overlap the other calls
Target sequence (Q9NXA8 whole entry, looked up): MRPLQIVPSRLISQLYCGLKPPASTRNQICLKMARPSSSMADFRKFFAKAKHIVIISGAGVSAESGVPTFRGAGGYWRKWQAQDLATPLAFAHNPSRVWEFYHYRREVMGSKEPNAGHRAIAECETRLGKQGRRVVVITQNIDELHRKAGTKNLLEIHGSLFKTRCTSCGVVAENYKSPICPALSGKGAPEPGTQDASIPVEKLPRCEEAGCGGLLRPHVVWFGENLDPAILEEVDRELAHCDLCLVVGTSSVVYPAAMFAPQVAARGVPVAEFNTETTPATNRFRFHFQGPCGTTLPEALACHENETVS
ARNT TACC3 PPI – disruptors of human ARNT/TACC3 interaction. Q9Y6A5. AlphaScreen His-ARNT PAS-B/GST-TACC3 binding, luminescence; TACC3 fragment carries E629A point mutation. inhibition, % at 9.99 µM. 0.66% of 390,000 active. AID 623870;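 active means mean inhibition of replicates at least 50% and at least half of replicates each reaching 50%; inconclusive means half or more replicates reach 50% but mean below 50%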;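 further: 0% = complete ARNT plus TACC3 wells and 100% = ARNT alone without TACC3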
DENV2 CPE – protects cells from dengue virus 2 cytopathic effect; DENV2-infected cells, cytopathic effect rescue, plate reader; CPE inhibition, % at 9.99 µM; 1.7% of 350,000 active; in the data active means CPE inhibition above about 20%, passing the limit was not always enough; inconclusive means no clear call, values can overlap the other calls; tested in BHK-21 cells;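 further: 0% = median of neutral control wells and 100% = median of positive control wells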
XiGFP reactiv – X-chromosome reactivation activator | activation, % at 7.58 µM | 0.055% of 360,000 active | AID 743238 | XiGFP mouse fibroblasts, % GFP-positive cells imaging, 3 d; cells co-treated with 5-aza-dC sensitizer; scaled so ellipticine positive control = 100%;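 active means mean normalized replicate activation at least 10% and every replicate at or above 10%; inconclusive means only one of the two criteria met; inactive means mean below 10% and not all replicates reach 10%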;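 further: 0% = median of on-plate neutral control wells and 100% = ellipticine 6 µM median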
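System: XiGFP fibroblasts, SV40-immortalized. Medium: DMEM plus 5-aza-dC sensitizer. Doses: single point. Timing: 3 d treatment, 15 min room-temperature fixation. Control set: ellipticine 6 µM.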
FN deposition inh – fibronectin deposition inhibition. AH1F fibroblasts, Alexa488-fibronectin deposition fluorescence, overnight. inhibition, % at 12.6 µM. 0.086% of 350,000 active. AID 743247;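 active means mean inhibition across replicates of 30% or more, regardless of how many single replicates reach that level; inconclusive means mean under 30% yet at least half of replicates reach 30%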;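 further: positive control wells lacked labelled fibronectin entirely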
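Material: AH1F fibroblast monolayer depositing Alexa488-labelled fibronectin into matrix | Input: 10000 AH1F cells/well | Medium: DMEM plus 2% serum, read in PBS | Reagent: Alexa488-fibronectin, 24 nM final in well | Compound dosing: One dose per compound, pinned | Schedule: 1 h adhesion, overnight exposure | Measured by: Fluorescence at 485 nm excitation, 525 nm emission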
FGF22 binding – binders of recombinant human FGF22 by thermal shift | Q9HCT0 | SYPRO orange fluorescence; percent of sucrose octasulfate shift, DMSO zero | activity (Tm shift, normalised), % at 9.99 µM | 1.5% of 340,000 active | AID 651658;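 active means mean Tm shift, scaled 0 neutral to 100 positive control, at about 1.3% or above, every replicate too, limit read from the data; inconclusive means no clear call, values can overlap the other calls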
Target sequence (Q9HCT0 whole entry, looked up): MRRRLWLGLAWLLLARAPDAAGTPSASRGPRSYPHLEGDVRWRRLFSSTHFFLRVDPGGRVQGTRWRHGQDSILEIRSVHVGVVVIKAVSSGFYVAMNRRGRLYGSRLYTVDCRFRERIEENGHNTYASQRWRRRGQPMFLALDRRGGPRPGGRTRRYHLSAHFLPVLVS
* = called active by the depositor; ? = inconclusive; . = no result given. In the library only some 3.8% were active in any assay of this set; here they are far more common.

SMILES | SIRT5 inh | ARNT TACC3 PPI | DENV2 CPE | XiGFP reactiv | FN deposition inh | FGF22 binding
Cc1ccc(-n2ncc3c(=O)[nH]c(SCC(=O)N4CCCC4)nc32)cc1C | -2 | -19 | 63* | 0 | 6 | 0
C[C@@H]1CN([C@H](C)CO)C(=O)Cc2cc(NC(=O)CCN3CCOCC3)ccc2O[C@H]1CN(C)C(=O)Nc1ccccc1 | -3 | -8 | -13 | 0 | . | 0
C[C@H](CO)N1C[C@H](C)[C@H](CN(C)Cc2ccccc2)OCc2cnnn2CCCC1=O | 1 | -4 | -5 | 0 | -6 | 0
CCCNC(=O)N1CC2(CCN(CC3CC3)CC2)c2c([nH]c3cc(OC)ccc23)[C@@H]1CO | 5 | . | 24* | 0 | . | 0
O=C(C[C@@H]1CC[C@H]2[C@@H](COC[C@H](O)CN2CCc2ccccc2)O1)NCc1ccc(Oc2ccccc2)cc1 | 3 | 10 | 24* | 0 | 0 | 0
CCn1c(CNc2cccc(C(F)(F)F)c2)n[nH]c1=S | -1 | -1 | 6 | 0 | 3 | 43*
COc1ccc(-c2nn(-c3ccccc3)cc2C(=O)OCC(=O)c2ccc(C)c([N+](=O)[O-])c2)cc1 | 0 | -4 | -3 | 0 | -3 | 43*
CCCNC(=O)Nc1ccc2c(c1)OC[C@H](C)N(Cc1ccncc1)C[C@@H](C)[C@@H](OC)CN(C)C2=O | -1 | -7 | 45* | 0 | 2 | 0
C[C@@H]1CCCCO[C@@H](CN(C)Cc2ccc(Cl)c(Cl)c2)[C@H](C)CN([C@H](C)CO)C(=O)c2cc(NC(=O)Nc3cccc4ccccc34)ccc2O1 | 4 | 1 | -2 | -1 | . | 0
CN(C)c1ccc(/C=C/C(=O)c2ccc(O)cc2)cc1 | 0 | -28 | -8 | 0 | -3 | 1
C[C@@H]1CN([C@@H](C)CO)C(=O)c2cc(NS(=O)(=O)c3cn(C)cn3)ccc2O[C@@H](C)CCCCO[C@H]1CN(C)C(=O)Cc1ccccc1 | 17* | 9 | -5 | -1 | . | 0
COc1ccc(COCC(O)CN2CCC(C(N)=O)CC2)cc1OC (stereo not given) | 0 | 12 | 5 | 0 | 0 | 44*
Cc1ccc(S(=O)(=O)N[C@@H]2CC[C@H](CCNC(=O)c3ccccc3F)O[C@H]2CO)cc1 | 0 | 3 | -2 | -1 | . | 0
CN(C[C@H]1[C@H](c2ccccc2)[C@@H](CO)N1C(=O)C1CCC1)C(=O)c1ccccn1 | 16* | 3 | 10 | 0 | . | -1
CCOC(=O)c1cnc2nc(C)nn2c1N | 69* | -5 | -3 | 0 | -1 | 43*
Cc1noc(C)c1COc1ccc(C(=O)N2CCN(S(=O)(=O)c3cccc(F)c3)CC2)cc1 | 28* | -6 | 1 | 0 | 6 | .
COCC(=O)Nc1ccc2c(c1)OC[C@@H](C)N(CCc1ccccc1)C[C@@H](C)[C@H](OC)CN(C)C2=O | 31* | -4 | 7 | 0 | 2 | 0
C[C@H]1CN([C@@H](C)CO)C(=O)c2cccc(N(C)C)c2O[C@@H]1CN(C)C(=O)Nc1ccc2c(c1)OCO2 | -1 | 8 | 2 | 1 | 11 | 0
CC(C)CCSc1nc2c(c(=O)[nH]c(=O)n2C)n1CCCc1ccccc1 | -2 | -1 | 1 | 0 | -2 | 0
Cc1ccc(S(=O)(=O)N(C)C[C@H]2OCc3ccccc3-c3c(n(C)c4ccccc34)C(=O)N([C@@H](C)CO)C[C@@H]2C)cc1 | 9 | 20 | -5 | 1 | 5 | 0
C[C@@H](NC(=O)C[C@H]1C[C@@H]2c3cc(NC(=O)NC4CCCC4)ccc3O[C@@H]2[C@H](CO)O1)c1ccccc1 | . | -9 | 6 | 1 | -3 | 0
NC(=S)NN=C1CCCCCCCCCC1 | -2 | 33* | -6 | 0 | 5 | 0
C[C@@H]1CCCCO[C@H](CN(C)Cc2ccncc2)[C@@H](C)CN([C@@H](C)CO)C(=O)c2cc(NC(=O)Nc3ccc4c(c3)OCO4)ccc2O1 | -3 | 12 | 28* | 0 | . | 0
O=C(C[C@H]1CC[C@H](NS(=O)(=O)c2ccc(F)cc2)[C@@H](CO)O1)NCc1ccncn1 | -1 | 0 | 4 | 0 | . | 1
O=C(NCCc1ccccc1)c1[nH]c(C(F)(F)F)nc1-c1ccccc1 | -1 | . | -7 | 0 | 8 | 0
SMILES | SIRT5 inh | ARNT TACC3 PPI | DENV2 CPE | XiGFP reactiv | FN deposition inh | FGF22 binding
C[C@@H]1CN([C@H](C)CO)C(=O)c2cc(NC(=O)Nc3cccc4ccccc34)ccc2O[C@@H]1CN(C)C(=O)Nc1ccc(F)cc1 | 1 | 15 | 25* | 0 | . | 0
CN(C(=O)c1cccc(NC(=O)Cc2ccc(NC(=O)C3CCN(C(=O)C4CCC4)CC3)cc2)c1)C1CCCCC1 | -2 | -3 | -3 | 0 | 4 | 0
CSc1nc2ccc(NC(=O)C3=NNC(=O)CC3)cc2s1 | 4 | 1 | -7 | 0 | 12 | 43*
COc1ccc(NC(=O)Nc2cccc3c2O[C@@H](CN(C)C(=O)NC(C)C)[C@@H](C)CN([C@@H](C)CO)C3=O)cc1 | -1 | 1 | 38* | 1 | -4 | 0
O=C(C[C@H]1C[C@@H]2c3cc(NC(=O)c4ccc5c(c4)OCO5)ccc3O[C@@H]2[C@@H](CO)O1)NCC1CC1 | 0 | 1 | 6 | 0 | -3 | 0
CCCC#Cc1ccc2c(c1)O[C@@H](CN(C)C(=O)Nc1ccc(OC)cc1)[C@H](C)CN([C@@H](C)CO)S2(=O)=O | 10 | 6 | -5 | 0 | . | 0
Cc1sc2nc(SCC(=O)N3CCOCC3)[nH]c(=O)c2c1C | -1 | 2 | 3 | 0 | -1 | 0
COc1ccc(S(=O)(=O)N(C)C[C@@H]2OCCCC[C@@H](C)Oc3ccc(NS(=O)(=O)c4ccc(F)cc4)cc3C(=O)N([C@H](C)CO)C[C@@H]2C)cc1 | 13 | -5 | 6 | 0 | -7 | 0
CC1OC(OC2C(CO)OC(OCC3OC(OC(=O)[C@@]45CCC(C)(C)C[C@@H]4C4=CC[C@@H]6[C@@]7(C)CCC(OC8OCC(O)C(O)C8OC8OC(C)C(O)C(O)C8O)[C@@](C)(CO)C7CC[C@@]6(C)[C@]4(C)CC5)C(O)C(O)C3O)C(O)C2O)C(O)C(O)C1O (stereo not given in full) | -3 | -3 | -2 | 0 | -1 | 0
Cc1ccc(S(=O)(=O)N(C)C[C@@H]2Oc3ccc(NC(=O)Cc4ccccc4)cc3C(=O)N([C@H](C)CO)C[C@H]2C)cc1 | -6 | -6 | 4 | 0 | . | 0
CC1(C)Cc2c(sc(NC(=O)c3ccco3)c2C(=O)O)CO1 | 1 | -1 | 4 | . | . | 0
O=C(C1CC1)N1C[C@H]2[C@@H](c3ccccc31)[C@H](CO)N2C(=O)Cc1ccccn1 | 1 | 5 | 63* | 0 | -5 | 0
CO[C@H]1CN(C)C(=O)c2cc(NC(=O)c3ccc4c(c3)OCO4)ccc2OC[C@H](C)NC[C@H]1C | -1 | 5 | ? | 0 | -10 | .
O=C1NC(=O)/C(=C/c2ccc(-c3cc(C(=O)O)ccc3Cl)o2)S1 | 26* | 12 | -1 | 0 | -3 | 0
CCCNC(=O)N[C@H]1CC[C@@H](CCn2cc(C3CCCCC3)nn2)O[C@@H]1CO | 2 | -11 | -5 | 0 | 0 | 0
O=C(NCc1ccccc1)[C@@H]1c2ccccc2C(=O)N(CC23CC4CC(CC(C4)C2)C3)[C@H]1c1ccc(CO)cc1 | 12 | -8 | 10 | . | . | 0
CO[C@@H]1CN(C)C(=O)c2ccc(NS(C)(=O)=O)cc2OC[C@H](C)N(Cc2ccccn2)C[C@@H]1C | . | 21 | . | 0 | -13 | .
CCCCCCCCOC(=O)c1nc(Cl)c(Cl)c(N)c1Cl | . | -10 | -2 | 0 | 11 | 1.5*
C[C@@H]1CN([C@H](C)CO)S(=O)(=O)c2ccc(/C=C/c3ccccc3)cc2O[C@@H]1CN(C)C(=O)c1ccc2c(c1)OCO2 | 23* | . | -1 | -1 | . | .
COC(=O)c1c(NC(=O)CSc2ccccc2N)sc(C)c1C | -3 | . | 0 | 0 | -38 | 43*
C[C@@H]1CN([C@@H](C)CO)C(=O)c2cc(NC(=O)Nc3ccc(C(F)(F)F)cc3)ccc2O[C@@H](C)CCCCO[C@H]1CN(C)C(=O)Nc1ccccc1 | . | . | . | 0 | . | .
COc1ccc(NC(=O)N(C)C[C@H]2Oc3cc(-c4ccc(C)cc4)ccc3S(=O)(=O)N([C@H](C)CO)C[C@H]2C)cc1 | -2 | 4 | 9 | 0 | . | 1.7*
